In ChEMBL document CHEMBL1144990, “Alpha1-adrenoceptor antagonists. 6. Structural optimization of pyridazinone-arylpiperazines. Study of the influence on affinity and selectivity of cyclic substituents at the pyridazinone ring and alkoxy groups at the arylpiperazine moiety” (J Med Chem, 2003):

Key:
[1] = target: T1, Adrenergic receptor alpha-1 (Rattus norvegicus, UniProt P15823+P23944+P43140); test: Binding affinity for Alpha-1 adrenergic receptor in rat cortex membranes using [3H]-prazosin as radioligand; assay type: cell membranes
T1 sequence (P15823 whole entry): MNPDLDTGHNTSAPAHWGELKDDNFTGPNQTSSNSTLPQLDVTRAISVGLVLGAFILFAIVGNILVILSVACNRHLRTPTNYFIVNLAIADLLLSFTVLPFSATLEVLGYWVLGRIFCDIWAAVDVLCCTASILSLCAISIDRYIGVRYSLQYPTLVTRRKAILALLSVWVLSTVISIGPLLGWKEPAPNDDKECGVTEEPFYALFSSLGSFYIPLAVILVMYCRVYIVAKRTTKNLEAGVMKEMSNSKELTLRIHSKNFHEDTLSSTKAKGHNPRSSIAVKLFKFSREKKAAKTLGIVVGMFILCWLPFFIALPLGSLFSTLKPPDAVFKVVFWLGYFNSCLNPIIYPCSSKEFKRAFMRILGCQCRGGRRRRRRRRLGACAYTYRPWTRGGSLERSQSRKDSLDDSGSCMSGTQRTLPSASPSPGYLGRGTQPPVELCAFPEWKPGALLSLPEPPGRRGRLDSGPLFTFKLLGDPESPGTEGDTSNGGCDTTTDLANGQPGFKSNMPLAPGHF
T1 sequence (P23944 whole entry): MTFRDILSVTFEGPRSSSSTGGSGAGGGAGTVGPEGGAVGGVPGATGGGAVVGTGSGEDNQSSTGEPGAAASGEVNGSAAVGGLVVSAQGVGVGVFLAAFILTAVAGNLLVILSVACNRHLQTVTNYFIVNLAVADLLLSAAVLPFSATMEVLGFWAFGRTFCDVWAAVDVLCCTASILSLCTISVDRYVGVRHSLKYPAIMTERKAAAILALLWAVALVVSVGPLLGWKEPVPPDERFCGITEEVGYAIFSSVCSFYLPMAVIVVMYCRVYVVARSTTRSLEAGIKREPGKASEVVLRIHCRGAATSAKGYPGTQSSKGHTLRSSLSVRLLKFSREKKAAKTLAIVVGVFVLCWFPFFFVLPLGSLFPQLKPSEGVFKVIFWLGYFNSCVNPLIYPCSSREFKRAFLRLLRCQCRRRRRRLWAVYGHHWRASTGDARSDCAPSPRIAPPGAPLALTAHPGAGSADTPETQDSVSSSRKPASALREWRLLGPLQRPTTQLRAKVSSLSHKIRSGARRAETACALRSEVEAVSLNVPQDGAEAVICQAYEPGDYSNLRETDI
T1 sequence (P43140 whole entry): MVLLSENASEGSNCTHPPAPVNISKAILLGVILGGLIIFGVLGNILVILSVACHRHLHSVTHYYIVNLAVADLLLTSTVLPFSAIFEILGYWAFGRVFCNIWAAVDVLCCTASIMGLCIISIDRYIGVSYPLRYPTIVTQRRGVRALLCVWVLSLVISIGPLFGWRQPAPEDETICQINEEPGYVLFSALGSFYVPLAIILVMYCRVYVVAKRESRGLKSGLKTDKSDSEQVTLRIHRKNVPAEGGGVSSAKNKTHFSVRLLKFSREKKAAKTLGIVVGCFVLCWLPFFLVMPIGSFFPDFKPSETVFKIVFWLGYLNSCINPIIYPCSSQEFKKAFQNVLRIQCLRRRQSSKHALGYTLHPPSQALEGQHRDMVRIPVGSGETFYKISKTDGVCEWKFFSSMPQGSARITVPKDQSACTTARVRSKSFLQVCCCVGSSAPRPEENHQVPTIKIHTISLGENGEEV

[2] = target: T2, 5-hydroxytryptamine receptor 1A (Rattus norvegicus, UniProt P19327); test: Displacement of [3H]8-OH-DPAT from 5-hydroxytryptamine 1A receptor of rat cortex membranes; assay type: cell membranes, Membrane
T2 sequence (P19327 whole entry): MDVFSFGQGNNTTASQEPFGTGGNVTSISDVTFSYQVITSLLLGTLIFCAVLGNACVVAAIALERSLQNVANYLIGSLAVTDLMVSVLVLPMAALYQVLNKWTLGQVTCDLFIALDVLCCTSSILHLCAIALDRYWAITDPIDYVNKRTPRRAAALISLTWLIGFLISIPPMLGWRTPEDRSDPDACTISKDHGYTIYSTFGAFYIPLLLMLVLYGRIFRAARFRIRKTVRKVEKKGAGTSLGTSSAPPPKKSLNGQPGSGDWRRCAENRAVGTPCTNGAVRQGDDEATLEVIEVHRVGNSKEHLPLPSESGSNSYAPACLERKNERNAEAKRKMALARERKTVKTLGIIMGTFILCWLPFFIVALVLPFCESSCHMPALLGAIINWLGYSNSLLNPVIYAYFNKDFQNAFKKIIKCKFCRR
Summary of the method: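 Competition binding with seven drug concentrations, each in triplicate, across three separate experiments. IC50 values were converted to Ki by the Cheng–Prusoff equation, Ki = IC50/(1 + [L]/Kd), where [L] is the radioligand concentration and Kd its dissociation constant. Ki is reported as mean ± SD.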

[3] = target: Adrenergic receptor alpha-1 (Rattus norvegicus) (UniProt P15823+P23944+P43140)
[4] = target: T1, Adrenergic receptor alpha-1; test: Intrinsic activity towards Alpha-1 adrenergic receptor by the displacement of [3H]prazosin from rat cerebral cortex membrane in presence of 1 nM GTP.; assay type: tissue-based
[5] = target: T1, Adrenergic receptor alpha-1; test: Intrinsic activity towards Alpha-1 adrenergic receptor by the displacement of [3H]prazosin from rat cerebral cortex membrane in absence of 1 nM GTP; assay type: tissue-based
[6] = target: T3, Adrenergic receptor alpha-2 (Rattus norvegicus, UniProt P22086+P19328+P22909); test: Binding affinity for Alpha-2 adrenergic receptor in rat cortex membranes using [3H]rauwolscine as radioligand; assay type: cell membranes
T3 sequence (P22086 whole entry): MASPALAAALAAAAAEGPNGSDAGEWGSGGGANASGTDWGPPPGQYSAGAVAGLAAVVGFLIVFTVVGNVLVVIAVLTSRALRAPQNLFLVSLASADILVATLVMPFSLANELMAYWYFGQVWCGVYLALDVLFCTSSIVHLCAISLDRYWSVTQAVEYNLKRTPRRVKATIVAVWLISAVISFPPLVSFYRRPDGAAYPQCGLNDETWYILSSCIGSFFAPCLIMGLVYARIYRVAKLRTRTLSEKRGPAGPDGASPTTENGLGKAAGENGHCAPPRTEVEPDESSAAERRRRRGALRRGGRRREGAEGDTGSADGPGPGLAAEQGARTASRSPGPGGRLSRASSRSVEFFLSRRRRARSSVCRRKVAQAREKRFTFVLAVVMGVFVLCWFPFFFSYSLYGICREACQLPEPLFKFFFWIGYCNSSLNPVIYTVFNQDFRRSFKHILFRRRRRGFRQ
T3 sequence (P19328 whole entry): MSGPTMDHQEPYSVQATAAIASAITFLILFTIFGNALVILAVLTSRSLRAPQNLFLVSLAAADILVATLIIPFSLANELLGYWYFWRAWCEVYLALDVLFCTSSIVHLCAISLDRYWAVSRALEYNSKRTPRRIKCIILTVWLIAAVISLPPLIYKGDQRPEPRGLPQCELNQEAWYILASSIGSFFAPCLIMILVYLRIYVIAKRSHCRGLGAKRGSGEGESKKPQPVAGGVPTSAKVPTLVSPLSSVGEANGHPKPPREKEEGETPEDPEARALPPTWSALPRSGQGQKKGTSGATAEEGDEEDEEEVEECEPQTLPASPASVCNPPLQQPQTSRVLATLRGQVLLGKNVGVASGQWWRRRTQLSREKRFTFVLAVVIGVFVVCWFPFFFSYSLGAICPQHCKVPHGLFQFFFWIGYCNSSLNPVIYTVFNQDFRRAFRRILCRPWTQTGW
T3 sequence (P22909 whole entry): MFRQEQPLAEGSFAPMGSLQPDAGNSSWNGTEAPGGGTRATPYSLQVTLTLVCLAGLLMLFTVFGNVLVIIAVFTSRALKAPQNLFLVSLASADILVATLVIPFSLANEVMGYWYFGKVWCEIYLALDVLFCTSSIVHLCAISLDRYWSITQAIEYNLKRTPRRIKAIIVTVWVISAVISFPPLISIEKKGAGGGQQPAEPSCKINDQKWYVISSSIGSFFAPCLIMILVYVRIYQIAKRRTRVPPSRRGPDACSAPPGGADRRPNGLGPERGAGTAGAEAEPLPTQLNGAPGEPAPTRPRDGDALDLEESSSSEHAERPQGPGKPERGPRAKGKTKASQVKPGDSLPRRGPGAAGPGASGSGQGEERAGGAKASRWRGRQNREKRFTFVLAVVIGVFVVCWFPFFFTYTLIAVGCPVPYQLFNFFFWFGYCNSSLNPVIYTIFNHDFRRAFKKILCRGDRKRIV

SMILES	Ki [1] [nM]	Ki [2] [nM]	GTP shift [3]	Ki [4] [nM]	Ki [5] [nM]	Ki [6] [nM]
COc1ccccc1OCCN1CCN(c2cnn(CCCCCCCN3CCN(c4ccccc4OC)CC3)c(=O)c2Cl)CC1	1.45	–	–	–	–	–
CC(C)Oc1ccccc1N1CCN(CCCCCCCn2ncc(N3CCN(CC4COc5ccccc5O4)CC3)c(Cl)c2=O)CC1 (configuration not stated)	0.31	2.47	1.4	0.33	0.23	3.34
CCOc1ccccc1N1CCN(CCCCCCCn2ncc(N3CCN(CC4COc5ccccc5O4)CC3)c(Cl)c2=O)CC1 (configuration not stated)	0.42	49.8	–	–	–	2.16
CC(C)Oc1ccccc1N1CCN(CCCCCCCn2ncc(Cl)c(N3CCN(CC4COc5ccccc5O4)CC3)c2=O)CC1 (configuration not stated)	0.32	1.52	–	–	–	13.4
CCOc1ccccc1OCCN1CCN(c2cnn(CCCCCCCN3CCN(c4ccccc4OC(C)C)CC3)c(=O)c2Cl)CC1	–	2.54	0.8	0.22	0.28	–
COc1ccccc1N1CCN(CCCCCCCn2ncc(N3CCN(CC4COc5ccccc5O4)CC3)c(Cl)c2=O)CC1 (configuration not stated)	1.68	11.1	–	–	–	0.85
CCOc1ccccc1OCCN1CCN(c2cnn(CCCCCCCN3CCN(c4ccccc4OCC)CC3)c(=O)c2Cl)CC1	–	1.32	–	–	–	–
CCOc1ccccc1N1CCN(CCCCCCCn2ncc(Cl)c(N3CCN(CC4COc5ccccc5O4)CC3)c2=O)CC1 (configuration not stated)	0.43	1.02	–	–	–	2.4
COc1cc2nc(N3CCN(C(=O)c4ccco4)CC3)nc(N)c2cc1OC	–	–	1.2	–	–	–
CC(C)Oc1ccccc1N1CCN(CCCCCCCn2ncc(Cl)c(N3CCN(C(=O)c4ccco4)CC3)c2=O)CC1	0.08	1.16	–	–	–	0.66

Next, values leading:

Ki [1] [nM]	Ki [2] [nM]	GTP shift [3]	Ki [4] [nM]	Ki [5] [nM]	Ki [6] [nM]	SMILES
–	0.9	1.7	0.081	0.047	–	CC(C)Oc1ccccc1N1CCN(CCCCCCCn2ncc(N3CCN(C(=O)c4ccco4)CC3)c(Cl)c2=O)CC1
0.37	0.42	–	–	–	1.23	COc1ccccc1N1CCN(CCCCCCCn2ncc(Cl)c(N3CCN(C(=O)c4ccco4)CC3)c2=O)CC1
–	0.82	–	–	–	–	CCOc1ccccc1OCCN1CCN(c2cnn(CCCCCCCN3CCN(c4ccccc4OC)CC3)c(=O)c2Cl)CC1
0.23	0.35	–	–	–	0.8	CCOc1ccccc1N1CCN(CCCCCCCn2ncc(Cl)c(N3CCN(C(=O)c4ccco4)CC3)c2=O)CC1
0.54	0.4	–	–	–	1.45	COc1ccccc1N1CCN(CCCCCCCn2ncc(Cl)c(N3CCN(CC4COc5ccccc5O4)CC3)c2=O)CC1 (configuration not stated)
